Measured values as given in ChEMBL document CHEMBL3102701, “Polyandric acid A, a clerodane diterpenoid from the Australian medicinal plant Dodonaea polyandra, attenuates pro-inflammatory cytokine secretion in vitro and in vivo” (J Nat Prod, 2014).
Calls of active or inactive are those of the source. No cut-off for these calls is given here.

Tests used:
Mus musculus [1] = experiment: Antiinflammatory activity in Balb/C chronic mouse ear edema model assessed as reduction in TPA-induced edema at 0.9 umol/ear administered topically, bid from day 7 to day 10 measured every day during compound administration relative to control; type: functional; design: scale not given: the % may be the effect or the level left
How it was run: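 Male Balb/C mice, 7–9 weeks old, acclimated at least 4 days. 20 μL TPA (125 μg/mL) was applied to inner and outer surfaces of both ears on alternate days from day 0. Test agent at 0.9 μmol/ear in 20 μL ethanol was applied topically to both ears morning and afternoon on days 7–9, with one more dose on day 10 morning. Ear thickness was read with a digital micrometer on days 0–4 and 7–10; means ± SEM, n ≥ 6.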

THP-1 [2] = experiment: Antiinflammatory activity in human THP1 cells assessed as inhibition of TPA/ionomycin-induced extracellular IL-1beta level at 30 uM incubated 1 hr prior to TPA/ionomycin challenge measured after 24 hrs by ELISA; type: functional
How it was run: (§1)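 THP-1 monocytes (100 000/well) in RPMI-1640 preincubated 1 h with test agent, ethanol ≤0.05%. Stimulated with TPA 40 ng/mL/ionomycin 1 μM (final) for 24 h at 37 °C, 5% CO2. Supernatant kept for extracellular cytokines. Washed cells were lysed in ice-cold RIPA with protease inhibitors for intracellular IL-1β and pro-IL-1β. ELISA read-out; n = 6.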

[3] = system: neonatal human epidermal keratinocytes (Homo sapiens); experiment: Antiinflammatory activity in human NHEK cells assessed as inhibition of TPA/ionomycin-induced IL-8 production at 0.3 to 30 uM incubated for 1 hr prior to TPA/ionomycin challenge measured after 6 to 24 hrs by ELISA
[4] = Cytotoxicity against human NHEK cells assessed as cell viability at <60 uM after 24 hrs by MTS assay; type: cell-based
How it was run: (§2)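 MTS viability: cells at 50 000/well were preincubated 1 h, then serial half-dilutions of test agent were added. After 24 h incubation, MTS reagent was added for 1 h and absorbance read at 492 nm.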

[5] = system: neonatal human epidermal keratinocytes (Homo sapiens); experiment: Antiinflammatory activity in human NHEK cells assessed as inhibition of TPA/ionomycin-induced extracellular TNF-alpha production at 30 uM incubated for 1 hr prior to TPA/ionomycin challenge measured after 6 to 24 hrs by ELISA
Mus musculus [6] = experiment: Antiinflammatory activity in Balb/C mouse ear edema model assessed as reduction of TPA-induced IL-1beta production at 0.9 umol/ear by ELISA relative to control; type: functional; design: scale not given: the % may be the effect or the level left
How it was run: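 Acute TPA ear model in male Balb/C mice, killed 6 h after treatment (0.9 μmol/ear topical). 5 mm ear punches were homogenized in 50 mM Tris-HCl pH 7.4/1 mM EDTA with protease inhibitors, then held 15 min on ice with 1% Triton X-100. Spun at 9500g, 4 °C; supernatant assayed by ELISA. Basal untreated-ear levels were subtracted.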

THP-1 [7] = experiment: Antiinflammatory activity in human THP1 cells assessed as inhibition of TPA/ionomycin-induced extracellular IL-1beta level at 3 uM incubated 1 hr prior to TPA/ionomycin challenge measured after 24 hrs by ELISA; type: functional; how it was run: as §1
Mus musculus [8] = experiment: Antiinflammatory activity in Balb/C chronic mouse ear edema model assessed as reduction in TPA-induced myeloperoxidase accumulation at 0.9 umol/ear administered topically, bid from day 7 to day 10 measured every day during compound administration relative to control; type: functional; design: scale not given: the % may be the effect or the level left
How it was run: (§3)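 Chronic TPA ear model in male Balb/C mice: topical dosing at 0.9 μmol/ear in ethanol, twice daily days 7–9 and once on day 10, then euthanasia. 5 mm ear punches were homogenized in 80 mM PBS pH 5.4 with 0.5% HTAB and centrifuged. Supernatant in duplicate was reacted with H2O2 and 18.4 mM tetramethylbenzidine for 3 min at 37 °C. Stopped with sodium acetate pH 3.0; A600 read as neutrophil marker.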

[9] = Antiinflammatory activity in human NHEK cells assessed as inhibition of TPA/ionomycin-induced extracellular IL-6 production at 30 uM incubated for 1 hr prior to TPA/ionomycin challenge measured after 24 hrs by ELISA; type: functional
How it was run: (§4)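 Primary neonatal keratinocytes (passage ≤3) seeded at 10 000/well for 18 h at 37 °C, 5% CO2, then given fresh medium. Preincubated 1 h with test agent, then stimulated with TPA 40 ng/mL/ionomycin 1 μM. Supernatants taken at 6 and 24 h, centrifuged and stored at −80 °C. Extracellular cytokines measured by ELISA; means ± SEM, n = 6.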

Mus musculus [10] = experiment: Antiinflammatory activity in Balb/C chronic mouse ear edema model assessed as reduction in TPA-induced redness in ears at 0.9 umol/ear administered topically, bid from day 7 to day 10 measured every day during compound administration relative to control; type: functional, organism-based
Mus musculus [11] = experiment: Antiinflammatory activity in Balb/C chronic mouse ear edema model assessed as reduction in TPA-induced scaling in ears at 0.9 umol/ear administered topically, bid from day 7 to day 10 measured every day during compound administration relative to control; type: functional, organism-based
THP-1 [12] = experiment: Cytotoxicity against human THP1 cells assessed as cell viability at <60 uM after 24 hrs by MTS assay; type: cell-based; conditions: thp-1, 24 h; how it was run: as §2
[13] = Antiinflammatory activity in human NHEK cells assessed as inhibition of TPA/ionomycin-induced extracellular IL-6 production at 30 uM incubated for 1 hr prior to TPA/ionomycin challenge measured after 6 hrs by ELISA; type: functional; how it was run: as §4
[14] = Cytotoxicity against human NHEK cells assessed as cell viability at 30 uM after 24 hrs by MTS assay; type: cell-based; how it was run: as §2
[15] = Antiinflammatory activity in human NHEK cells assessed as inhibition of TPA/ionomycin-induced extracellular TNF-alpha production at 3 uM incubated for 1 hr prior to TPA/ionomycin challenge measured after 6 hrs by ELISA; type: functional; how it was run: as §4
[16] = system: neonatal human epidermal keratinocytes (Homo sapiens); experiment: Antiinflammatory activity in human NHEK cells assessed as inhibition of TPA/ionomycin-induced extracellular TNF-alpha production at 3 uM incubated for 1 hr prior to TPA/ionomycin challenge measured after 24 hrs by ELISA
THP-1 [17] = experiment: Cytotoxicity against human THP1 cells assessed as cell viability at 30 uM after 24 hrs by MTS assay; type: cell-based; conditions: thp-1, 24 h; how it was run: as §2
THP-1 [18] = experiment: Antiinflammatory activity in human THP1 cells assessed as inhibition of TPA/ionomycin-induced TNF-alpha production at 30 uM incubated 1 hr prior to TPA/ionomycin challenge measured after 24 hrs by ELISA; type: functional; how it was run: as §1
[19] = system: neonatal human epidermal keratinocytes (Homo sapiens); experiment: Antiinflammatory activity in human NHEK cells assessed as inhibition of TPA/ionomycin-induced IL-1alpha production at 0.3 to 30 uM incubated for 1 hr prior to TPA/ionomycin challenge measured after 6 to 24 hrs by ELISA
RAW264.7 [20] = experiment: Antiinflammatory activity in mouse RAW264.7 cells assessed as inhibition of LPS-induced NO production at 3 to 30 uM incubated for 1 hr prior to LPS-challenge measured after 24 hrs by Greiss assay; type: functional, cell-based
How it was run: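 RAW264.7 macrophages (100 000/well) in DMEM preincubated 1 h with test agent at 3 or 30 μM. Stimulated with LPS 1 μg/mL final for 24 h at 37 °C, 5% CO2. Supernatant nitrite measured by Griess reaction (sulfanilic acid and N-naphthylethylenediamine in 5% HCl, 10 min at 37 °C). A540 read against a sodium nitrite standard curve; n = 8.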

THP-1 [21] = experiment: Antiinflammatory activity in human THP1 cells assessed as inhibition of TPA/ionomycin-induced intracellular proIL-1beta level at 30 uM incubated 1 hr prior to TPA/ionomycin challenge measured after 24 hrs by ELISA; type: functional; how it was run: as §1
THP-1 [22] = experiment: Antiinflammatory activity in human THP1 cells assessed as inhibition of TPA/ionomycin-induced intracellular IL-1beta level at 30 uM incubated 1 hr prior to TPA/ionomycin challenge measured after 24 hrs by ELISA; type: functional; how it was run: as §1
Mus musculus [23] = experiment: Antiinflammatory activity in Balb/C chronic mouse ear edema model assessed as reduction in TPA-induced flaky appearance in ears at 0.9 umol/ear administered topically, bid from day 7 to day 10 measured every day during compound administration relative to control; type: functional, organism-based
Mus musculus [24] = experiment: Antiinflammatory activity in Balb/C chronic mouse ear edema model assessed as reduction in influx of neutrophils at 0.9 umol/ear administered topically, bid from day 7 to day 10 measured every day during compound administration relative to control; type: functional, organism-based; how it was run: as §3
RAW264.7 [25] = experiment: Cytotoxicity against mouse RAW264.7 cells assessed as cell viability at <60 uM after 24 hrs by MTS assay; type: cell-based; conditions: raw264.7, 24 h; how it was run: as §2
THP-1 [26] = experiment: Antiinflammatory activity in human THP1 cells assessed as inhibition of TPA/ionomycin-induced extracellular IL-1beta level at 5 uM incubated 1 hr prior to TPA/ionomycin challenge measured after 24 hrs by ELISA; type: functional, cell-based; how it was run: as §1
THP-1 [27] = experiment: Antiinflammatory activity in human THP1 cells assessed as inhibition of TPA/ionomycin-induced intracellular IL-1beta level at 5 uM incubated 1 hr prior to TPA/ionomycin challenge measured after 24 hrs by ELISA; type: functional, cell-based; how it was run: as §1
THP-1 [28] = experiment: Antiinflammatory activity in human THP1 cells assessed as inhibition of TPA/ionomycin-induced intracellular proIL-1beta level at 5 uM incubated 1 hr prior to TPA/ionomycin challenge measured after 24 hrs by ELISA; type: functional, cell-based; how it was run: as §1
THP-1 [29] = experiment: Antiinflammatory activity in human THP1 cells assessed as inhibition of TPA/ionomycin-induced extracellular TNF-alpha production at 5 uM incubated 1 hr prior to TPA/ionomycin challenge measured after 24 hrs by ELISA; type: functional, cell-based; how it was run: as §1

## C[C@]1(CCc2ccoc2)[C@H](COC(=O)c2ccccc2)CC[C@@]2(C)C(C(=O)O)=C[C@H](O)C[C@H]12
Mus musculus [1]
  Activity: 41.1%
THP-1 [2]
  inhibition at 30 µM: 26.3%
[3]
  inhibition: inactive
[4]
  Activity: Non-toxic
[5]
  inhibition: inactive
Mus musculus [6]
  Activity: 78%
THP-1 [7]
  inhibition at 3 µM: 18%
Mus musculus [8]
  Activity: 81.5%
[9]
  inhibition at 30 µM: 41.5%
Mus musculus [10]
  Activity: Active
Mus musculus [11]
  Activity: Active
THP-1 [12]
  Activity: Non-toxic
[13]
  inhibition at 30 µM: 33.2%
[14]
  Activity: Non-toxic
[15]
  inhibition at 3 µM: 26.2%
[16]
  inhibition: inactive
THP-1 [17]
  Activity: Non-toxic
THP-1 [18]
  inhibition at 30 µM: 19.7%
[19]
  inhibition: inactive
RAW264.7 [20]
  inhibition: inactive
THP-1 [21]
  inhibition at 30 µM: 17%
THP-1 [22]
  inhibition at 30 µM: 15%
Mus musculus [23]
  Activity: Active
Mus musculus [24]
  Activity: Active
RAW264.7 [25]
  Activity: Non-toxic

## CCC(=O)OCC(=O)[C@@]1(OC(=O)CC)[C@@H](C)C[C@H]2[C@@H]3CCC4=CC(=O)C=C[C@]4(C)[C@@]3(F)[C@@H](O)C[C@@]21C [BETAMETHASONE DIPROPIONATE]
Mus musculus [1]
  Activity: 54.2%
Mus musculus [8]
  Activity: 90%

## Cc1ccc(S(=O)(=O)/C=C/C#N)cc1
THP-1 [26]
  inhibition: Active
THP-1 [27]
  inhibition: Active
THP-1 [28]
  inhibition: Active
THP-1 [29]
  inhibition: Active
